XBP1 UPR activ = activators of adaptive XBP1 UPR arm, primary screen, cell-based, CHO-XBP1 luciferase reporter, luminescence, uHTS; IRE1-XBP1 UPR activation; percent of tunicamycin response, DMSO as zero; activation, % at 20 µM; 330,000 compounds, 0.33% hits; AID 463104, 2010;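 active = versus positive control, 20 µM dose yields 30% or more activation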;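 also: 100% = tunicamycin at 10 µg/mL and 0% = DMSO only wells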
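Material: IRE1-XBP1 luciferase reporter CHO line / Quantity: one thousand reporter cells per well / Buffer or medium: F12 with 10% serum / Compound: 20 µM single concentration, DMSO 1% / Times: 6 h treatment, 37 °C / Detection: Steady-Glo luciferase glow luminescence, 10 min after reagent addition / Benchmarks: tunicamycin high, DMSO low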
CHOP inhibitor = inhibitors of CHOP promoter induction, primary screen, cell-based, unfolded protein response, luciferase reporter | CHO-K1 CHOP-promoter luciferase, tunicamycin-induced, 15-18 h | inhibition, % at 10 µM | 220,000 compounds, 3.8% hits | AID 2732, 2010;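 active = compounds that reduced the stress-induced luciferase reporter signal by more than about 70% of percent inhibition, limit read from the data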;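 also: 0% = tunicamycin plus vehicle and 100% = wells without tunicamycin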
Jurkat NFkB inh = inhibitors of induced NF-kB luciferase reporter, primary screen, TCR NF-kB activation inhibitor project, cell-based, luminescence, uHTS. Jurkat, PMA/ionomycin-induced NF-kB luciferase reporter. inhibition, % at 4 µM. 330,000 compounds, 0.53% hits; in the data active = inhibition above about 50%
CHOP UPR activ = activators of apoptotic CHOP UPR arm, primary screen, cell-based, CHO-CHOP luciferase reporter, luminescence, uHTS | activation, % at 10 µM | AID 449763, 2010 | UPR activation; percent of tunicamycin response over DMSO baseline | 330,000 compounds, 0.34% hits;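 active = at 10 µM dose, activation of 40% or more, normalized to positive control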;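 also: 100% = tunicamycin at 10 µg/mL and 0% = DMSO alone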
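Test system: CHO-CHOP cells, stable luciferase reporter of PERK-eIF2a-CHOP signalling | Quantity: 500 CHO-CHOP cells per well | Buffer or medium: F12 plus 10% serum | Compound dosing: 10 µM single point, 0.5% DMSO | Schedule: 6 h compound treatment, 37 °C | Signal: Luciferase luminescence | Control set: Tunicamycin high control, DMSO low control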
697 NFkB inh = inhibitors of PMA/ionomycin-induced NF-kB reporter, 697 cells, primary screen, B-cell NF-kB inhibitor project, cell-based, luminescence, uHTS. 697 B-cell NF-kB luciferase reporter, 16 h. inhibition, % at 4 µM. 330,000 compounds, 0.33% hits; in the data active = inhibition above about 35%
CHOP UPR conf = activators of apoptotic CHOP UPR arm, confirmation, cell-based, CHO-CHOP luciferase reporter, single concentration; activation, % at 10 µM; shares compounds with CHOP UPR activ; 1,000 compounds, 64% hits; CHO-CHOP cells, CHOP-luciferase reporter luminescence; percent of tunicamycin response, DMSO as zero; in the data active = activation above about 33%;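 also: 0% = DMSO wells and 100% = tunicamycin 10 µg/mL wells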
UPR XBP1 confirm = IRE1-XBP1 UPR arm activators, confirmation, cell-based, CHO-XBP1 luciferase reporter, luminescence, single concentration | shares compounds with XBP1 UPR activ | activation, % at 20 µM | 1,000 compounds, 63% hits;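 active = reporter signal at least 30% of the positive control's activation in two or more of four replicate wells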;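 also: plate controls were DMSO negative control for no effect and tunicamycin 10 µg/mL positive control for full effect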
An asterisk follows results filed as active; · = no result shown. The full list was thinned out, with hits kept by preference.

SMILES	XBP1 UPR activ	CHOP inhibitor	Jurkat NFkB inh	CHOP UPR activ	697 NFkB inh	CHOP UPR conf	UPR XBP1 confirm
Cc1ccc2nc(NC(=O)c3ccc(-c4nc5ccccc5s4)s3)sc2c1	65.5*	59.7	-2.0	69.4*	-34.8	26.3	89.3*
COc1cccc(CN(Cc2ccco2)C(c2ccc(F)cc2)c2nnnn2C(C)(C)C)c1 (centres undefined)	-2.2	47.8	-5.0	-0.7	-14.2	·	·
CC(C)CCNC(=O)CN(Cc1ccco1)C(=O)CCC(=O)Nc1nccs1	-0.4	·	11.3	0.2	0.5	·	·
COc1cc2c(cc1OC)[C@@H](NC(=O)c1ccc(C(F)(F)F)cc1)[C@H](OCc1ccccc1)C2	36.3*	·	·	0.8	2.1	·	17.9
CCOc1cc(C(=O)NC(C)CCc2ccccc2)cc(OCC)c1OCC (centres undefined)	-3.3	·	7.6	2.3	-2.4	·	·
Nc1ccc(C(=O)OCCCc2nc3cc4ccccc4cc3[nH]2)cc1	0.7	-0.8	0.8	1.3	-38.2	·	·
O=S(=O)(c1ccccc1)c1cnn2c(C(F)(F)F)cc(-c3ccccc3)nc12	-1.8	12.5	0.2	-0.7	19.5	·	·
CN1/C(=C\C(=O)COC(=O)c2ccc(O)c(O)c2)C(C)(C)c2ccccc21	40.6*	41.7	20.9	96.5*	-24.1	81.2*	32.6*
C=CCn1ccc(=NC=C(C#N)C#N)c2ccccc21	-0.3	-0.7	29.3	0.5	-28.0	·	·
C=CCn1c(=O)c2ccc(C(=O)NCc3ccccc3)cc2n(Cc2cccc(Cl)c2)c1=O	-4.0	18.2	2.4	0.5	8.8	·	·
O=C1c2cccc3cccc(c23)C(=O)N1Nc1ccccc1	6.2	12.9	2.6	-1.8	7.2	·	·
CSC1=NNC(c2ccc(C(C)(C)C)cc2)=NN1	2.2	-18.0	-32.3	4.0	-42.1	·	·
O=C(NC(Cc1ccccc1)C(=O)O)/C(=C/c1ccccc1)NC(=O)c1ccco1 (centres undefined)	-4.8	·	-8.8	-0.3	-10.1	·	·
CCCN1Cc2cccc(C(=O)Nc3ccc(-c4nc5ccccc5[nH]4)cc3)c2C1=O	38.3*	75.3*	-7.1	41.9*	11.2	41.0*	28.8
O=C(Nc1ccc(NC(=O)c2sc3ccccc3c2Cl)cc1Cl)c1ccco1	342.1*	-19.9	-44.5	62.6*	-70.3	34.0*	141.6*
Cc1ccc(-c2nnn(CC(=O)Nc3ccc(S(=O)(=O)N4CCC(C)CC4)cc3)n2)cc1	44.2*	-26.2	5.9	4.2	-14.4	·	56.5*
OCCNc1nc(Nc2ccc(Br)cc2)nc2ccccc12	40.8*	4.8	1.5	76.1*	-11.2	60.4*	46.1*
Cc1cc(-n2c(SCC(=O)Nc3ccc(Br)cc3)nc3n[nH]c(C)c3c2=N)ccc1Cl	36.3*	·	21.6	4.9	15.6	·	20.0
COc1cc(OC)cc(C(=O)NCC(C)NC(=O)c2cc(OC)cc(OC)c2)c1 (centres undefined)	-0.9	·	13.3	-0.8	-6.9	·	·
CC(NC(=O)COc1ccccc1)C(=O)N1CCN(c2ccccc2)CC1 (centres undefined)	-1.1	·	-14.5	-1.9	8.0	·	·
O=C(NC(=S)Nc1sc2c(c1C(=O)O)CCCC2)c1ccccc1	-0.4	·	-37.9	2.9	-76.7	·	·
COc1ccc(OC)c(-c2csc(NC(=O)c3ccc(F)cc3)n2)c1	-0.1	·	33.1	0.1	-9.4	·	·
COc1ccc(-c2cc(-c3ccccc3)c(C#N)c(S(C)(=O)=O)n2)cc1	44.9*	-74.2	8.1	102.9*	29.7	118.8*	98.7*
O=S(=O)(c1ccccc1)N1CCN(C/C=C/c2ccccc2)CC1	-5.5	·	6.9	0.2	-4.5	·	·
COc1ccc(NC(=O)C(=O)N/N=C\c2ccc(CNC(=O)C(=O)Nc3ccc(C)c(C)c3)o2)c(OC)c1	49.7*	·	9.0	134.8*	5.7	41.3*	51.8*
SMILES	XBP1 UPR activ	CHOP inhibitor	Jurkat NFkB inh	CHOP UPR activ	697 NFkB inh	CHOP UPR conf	UPR XBP1 confirm
CCOC(=O)C(=CNc1nc(-c2ccccc2)c(C(=O)Nc2ccc(-c3ccccc3)cc2)s1)C(=O)OCC	209.2*	·	-2.4	73.0*	2.6	43.4*	133.1*
CCOc1cc(/C=N/N=C(\N)c2nonc2N)cc(Br)c1OCc1cccc2ccccc12	268.3*	94.8*	16.2	106.5*	10.6	29.8	210.9*
Cc1c(C(=O)NN)[nH]c2ccc([N+](=O)[O-])cc12	-2.5	-0.2	-4.9	-0.4	-16.3	·	·
CCCCNc1c(-c2ccc(SC(C)CC)cc2)nc2cnccn12 (centres undefined)	56.6*	·	6.4	4.3	-59.4	·	50.0*
CCOc1cc(/C=N/NC(N)=S)cc(Br)c1OCc1ccccc1C	60.8*	86.5*	-8.8	68.7*	13.7	40.9*	60.4*
O=c1oc(CCCO)cc2ccc(/C=C/c3cccc([N+](=O)[O-])c3)cc12	78.4*	·	-125.1	75.8*	-14.9	9.7	32.6*
C=CCOc1ccc2cccc(/C=N/NC(=O)c3cc4cc([N+](=O)[O-])ccc4s3)c2c1	46.5*	51.8	-11.6	54.8*	-18.8	31.8	44.9*
CCN(CC)S(=O)(=O)c1cccc(N=Nc2sc(N)nc2C)c1	-3.2	·	20.7	2.2	15.6	·	·
Brc1ccc(C2=Nn3c(nnc3-c3n[nH]c4c3CCC4)SC2)cc1	36.8*	·	48.4	1.0	17.6	·	49.4*
COc1ccc(-c2[nH]n(-c3ccc([N+](=O)[O-])cc3)c(=O)c2C=NCc2ccc(F)cc2)cc1	52.6*	34.4	2.4	42.2*	8.4	-1.0	-1.4
Cc1cc(SCC(=O)N/N=C/c2ccc(C(=O)O)cc2)nc2ccccc12	-5.0	·	-3.3	-0.3	-6.9	·	·
C/C(CC(C)(C)C1CCCCC1)=N\NC(N)=S	69.1*	-3.3	30.4	71.6*	17.8	43.2*	30.7*
COc1cc2nc(NC(=O)c3ccc(Cl)cc3)sc(=O)c2cc1OC	67.6*	·	-3.2	46.9*	8.3	50.0*	26.5
CCn1cc(/C=C(\NC(=O)c2ccccc2)C(=O)N2CCOCC2)c2ccccc21	-0.7	·	2.8	3.9	7.1	·	·
Cc1ccccc1-n1nnnc1SCC(=O)NCC1CCCO1 (centres undefined)	-1.4	-3.8	5.6	-0.7	11.8	·	·
O=S(=O)(NC1CC1)c1ccc(Cl)cc1F	-5.1	·	10.0	5.3	9.8	·	·

Screens: PubChem BioAssay, several laboratories
